This is an account of results in ChEMBL document CHEMBL1157324, “Lophocladines, bioactive alkaloids from the red alga Lophocladia sp” (J Nat Prod, 2006).

pIC50: −log10 of the molar value. Activity calls are given as the source filed them. No cut-off for these calls is given here.

In test [1] the test system is NCI-H460. Briefly: Cytotoxicity against human NCI-H460 cells at 45 uM after 48 hrs by MTT assay. The format is functional, cell-based. The essentials: (§1)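 Cells grown in RPMI-1640 with L-glutamine, 1 mM pyruvate, penicillin/streptomycin, 0.2% bicarbonate and 10% FBS, seeded at 6000 cells/well. After 24 h, compound in DMSO diluted into serum-free medium was added (DMSO under 1% final), as a single screening concentration or a dilution series. Viability by MTT reduction after 48 h.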
(Formazan colour is commonly taken as a measure of viable cells.)

A short description of test [2]: Displacement of radiolabeled MK801 from NMDA receptor at 10 uM. The essentials: (§2)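 Receptor screen run by the NIMH Psychoactive Drug Screening Program. Each compound at 10 μM incubated with the relevant receptor preparation; percent inhibition of radioligand binding determined.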
A further test has as its system N2a. Briefly: Cytotoxicity against mouse Neuro2a cells at 45 uM after 48 hrs by MTT assay. The test is classed as functional, cell-based. The method in brief: as §1
Test [3] concerns MDA-MB-435. In words: Cytotoxicity against human MDA-MB-435 cells at 450 uM after 48 hrs by SRB assay. The format is functional, cell-based. The method in brief: (§3)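 MDA-MB-435 cells grown in IMEM with 10% FBS, attached 24 h in 96-well plates, then exposed 48 h to compound or EtOH vehicle. Fixed with 10% TCA at 4 °C for 1 h, stained with 0.4% SRB for 30 min, washed with 1% HOAc, solubilised in 10 mM Tris. Absorbance read at 560 nm. IC50 taken from linear portion of log dose-response curves.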
(In general: In SRB staining, fixed cells bind dye roughly in proportion to their protein.)

Test [4] addresses Delta-type opioid receptor (Homo sapiens) (UniProt P41143). Briefly: Agonist activity at human delta opioid receptor expressed in CHO cells assessed as inhibition of forskolin-stimulated adenylyl cyclase relative to [D-Pen2,D-Pen5]-enkephalin. The format is functional, cell-based. The method in brief: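 δ-Opioid receptor-expressing CHO cells washed with serum-free F12 Ham's medium, labelled 8 h with 1.2 μCi [3H]adenine. Then 40 min at 37 °C with 50 μM Ro20-1724, peptidase inhibitors (10 μM bestatin, 30 μM captopril, 50 μM L-leucyl-L-leucine), 50 μM forskolin and varied ligand concentrations. [3H]cAMP isolated on cation-exchange resin and alumina, counted with [14C]cAMP recovery correction.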

Test [5] shares this target. In words: Displacement of [3H][D-Ala2,D-Leu5]enkephalin from human cloned delta opioid receptor at 10 uM. The method in brief: as §2
Test [6] has as its system NCI-H460. Briefly: Induction of morphological changes in human NCI-H460 cells at 13.5 uM after 24 hrs. The test is classed as functional, cell-based.
For test [7], the system named is A10. In words: Induction of nucleus breakdown into micronuclei in rat A10 cells. The test is classed as functional, cell-based. The essentials:
(§4)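 A-10 cells on glass coverslips in Basal Medium Eagle with 10% FBS, treated 18-24 h. Methanol-fixed, blocked with 10% calf serum, probed with monoclonal β-tubulin antibody then FITC sheep anti-mouse secondary for 1 h. Nuclei stained with 0.1 μg/mL DAPI. Examined by fluorescence microscopy.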

Test [8] has as its system A10. In words: Induction of actin microfilament disrupting activity in rat A10 cells at 113 uM after 24 hrs. The test is classed as functional, cell-based. The method in brief:
(§5)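 A-10 rat aortic smooth muscle cells on glass coverslips in BME with 10% fetal calf serum, treated 24 h. Fixed in 3% paraformaldehyde, permeabilised with 0.2% Triton X-100, reduced with sodium borohydride. Actin stained 45 min with 100 nM TRITC-phalloidin, DNA with DAPI. Examined by fluorescence microscopy.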

The test system of test [9] is NCI-H460. In words: Cytotoxicity against human NCI-H460 cells after 48 hrs by MTT assay. The format is functional, cell-based. Conditions: NCI-H460, 48 h. The method in brief: as §1
Test [10] has as its system A10. Briefly: Induction of actin microfilament disrupting activity in rat A10 cells at 45 uM after 24 hrs. The test is classed as functional, cell-based. The essentials:
as §5

The test system of test [11] is MDA-MB-435. In words: Cytotoxicity against human MDA-MB-435 cells after 48 hrs by SRB assay. The test is classed as functional, cell-based. The conditions noted are these: MDA-MB-435, 48 h. The essentials: as §3
Test [12] has as its system MDA-MB-435. Briefly: Cell cycle arrest in human MDA-MB-435 cells assessed as accumulation at S phase at 20 uM after 24 hrs by flow cytometry. The test is classed as functional. The essentials:
(§6)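 MDA-MB-435 cells grown in IMEM with 10% FBS and gentamycin. Exposed 24 h to vehicle or sample, harvested and stained with Krishan's reagent. Propidium iodide intensity read by flow cytometry, with quality-control samples each run. Percentage of cells in each cycle phase fitted by manual analysis.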
Background: Flow cytometry measures light scatter and fluorescence of single cells or particles in a stream.

The test system of test [13] is MDA-MB-435. Briefly: Cell cycle arrest in human MDA-MB-435 cells assessed as accumulation at G2/M phase at 20 uM after 24 hrs by flow cytometry. The test is classed as functional. The essentials: as §6
Test [14] deals with NCI-H460. In words: Induction of morphological changes in human NCI-H460 cells at 13.5 uM after 6 days. The format is functional.
In test [15] the test system is A10. In words: Induction of microtubule depolymerization in rat A10 cells at 113 uM after 24 hrs by indirect immunofluorescence technique. The test is classed as functional, cell-based. The essentials: as §4
Test [16] concerns MDA-MB-435. Briefly: Cell cycle arrest in human MDA-MB-435 cells assessed as accumulation at G1 phase at 20 uM after 24 hrs by flow cytometry. The test is classed as functional. The essentials:
as §6

In test [17] the test system is A10. Briefly: Induction of microtubule depolymerization in rat A10 cells at 45 uM after 24 hrs by indirect immunofluorescence technique. The test is classed as functional. Conditions: A10, 24 h. The essentials:
as §4

Sequence of Delta-type opioid receptor (Homo sapiens) (P41143 whole entry): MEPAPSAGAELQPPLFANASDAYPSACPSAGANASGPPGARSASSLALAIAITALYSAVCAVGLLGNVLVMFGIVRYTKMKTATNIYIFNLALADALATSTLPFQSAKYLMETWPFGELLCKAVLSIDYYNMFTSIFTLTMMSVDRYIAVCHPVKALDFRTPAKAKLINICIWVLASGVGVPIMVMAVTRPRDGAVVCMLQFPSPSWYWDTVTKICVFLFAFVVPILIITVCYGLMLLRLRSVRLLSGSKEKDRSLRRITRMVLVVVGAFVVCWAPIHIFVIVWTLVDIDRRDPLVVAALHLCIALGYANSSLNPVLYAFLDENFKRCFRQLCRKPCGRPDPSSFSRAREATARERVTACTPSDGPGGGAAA

Consider `O=c1[nH]cc(-c2ccccc2)c2ccncc12`, for which the result (with NCI-H460 [1]; in the test on N2a; in the test with MDA-MB-435 [3]; in test [4]) was inactive. Also, the inhibition in test [2] and in test [5] was 50% throughout.
Take `Nc1ncc(-c2ccccc2)c2ccncc12` [LOPHOCLADINE B]: the result in the test with NCI-H460 [6], with A10 [7] and in the test on A10 [15] was Active. Moreover, the outcome in the test on A10 [8], in the test on A10 [10] and with N2a was inactive. For the same compound, the values for the pIC50 in the test with NCI-H460 [9] and with MDA-MB-435 [11] were 4.19 and 5.51, respectively. The Activity in the test with MDA-MB-435 [12] was found to be 8%; with MDA-MB-435 [13] it was 72.2%; with NCI-H460 [14] it was 80%; in the test on MDA-MB-435 [16], 19.8%. Moreover, the inhibition (in general, the relative decrease from the control value, in per cent) at 45 µM in the test with A10 [17] came out at 85%.
